Results from ChEMBL document CHEMBL1133083, “Synthesis and immunosuppressive activity of 2-substituted 2-aminopropane-1,3-diols and 2-aminoethanols” (2000).

Columns and labels:
Rattus norvegicus [1] = species: Rattus norvegicus; assay: Lymphocyte-decreasing effect against F344 rats.; format: functional; settings: for ED50: read-out: ID50 (the source's name)
In short: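 F344 rats aged 5 weeks were dosed intraperitoneally in 20% hydroxypropyl-β-cyclodextrin. Peripheral blood was taken 24 h later and total lymphocytes counted by lymphocyte gating. ID₅₀/ID₈₀ is the lowest dose lowering the lymphocyte count by 50% or 80% of the vehicle-treated control.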

Rattus norvegicus [2] = species: Rattus norvegicus; assay: Immunosuppressive activity against LEW rats injected with spleen cells of WKAH rat in Popliteal Lymph Node Gain Assay.; format: functional; settings: read-out: ID50 (the source's name)
In short: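 Popliteal lymph node gain: WKAH rat (RT1^k) spleen cells, 5 × 10⁶, injected into footpad of LEW rats (RT1^l) to enlarge the draining popliteal node. Compound given orally for 4 days starting on the day of cell injection, then popliteal node weighed. Value is ID₅₀ (mg/kg).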

Rattus norvegicus [3] = species: Rattus norvegicus; assay: T cell-decreasing effect in spleen cells of WKAH rat which were injected into foot-pad of LEW rat.; format: functional; settings: read-out: ID50 (the source's name)
In short: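 T-cell decrease was measured in the popliteal node gain model: WKAH spleen cells (5 × 10⁶) injected into the LEW rat footpad, with oral dosing for 4 days from the day of injection. Blood T-cells were counted by two-colour flow cytometry with FITC anti-rat CD3 (1F4) and PE anti-rat CD45RA (OX-33). Value is ID₅₀ (mg/kg).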

Rattus norvegicus [4] = assay: Immunosuppressive activity against skin allograft in F344 recipient (rat) from LEW donor (rat) at a concentration of 3 mg/kg; format: functional
In short: (§1)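 MHC-compatible skin allograft: LEW (RT1^l) donor skin to F344 (RT1^lv1) recipients, all rats 4-6 weeks old. Full-thickness 2.0 × 2.0 cm grafts were placed on the recipient's lateral thorax under sterile bactericidal gauze. Read-out was mean survival time in days ± SE, with four animals per group. Deaths were scored as toxic.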

Rattus norvegicus [5] = assay: Immunosuppressive activity against skin allograft in F344 recipient (rat) from LEW donor (rat) at a concentration of 0.3 mg/kg; format: functional; in short: as §1
Rattus norvegicus [6] = assay: Immunosuppressive activity against skin allograft in F344 recipient (rat) from LEW donor (rat) at a concentration of 1 mg/kg; format: functional; in short: as §1
Rattus norvegicus [7] = assay: Immunosuppressive activity against skin allograft in F344 recipient (rat) from LEW donor (rat) at a concentration of 0.1 mg/kg; format: functional; in short: as §1
Rattus norvegicus [8] = assay: Immunosuppressive activity against skin allograft in F344 recipient (rat) from LEW donor (rat) at a concentration of 10 mg/kg; Toxic; format: functional, organism-based; set-up: dose 10 mg/kg
Rattus norvegicus [9] = assay: Immunosuppressive activity against skin allograft in F344 recipient (rat) from LEW donor (rat) at a concentration of 3 mg/kg; Toxic; format: functional, organism-based; set-up: dose 3 mg/kg
Rattus norvegicus [10] = assay: Immunosuppressive activity against skin allograft in F344 recipient (rat) from LEW donor (rat) at a concentration of 10 mg/kg; format: functional; in short: as §1
Rattus norvegicus [11] = assay: Immunosuppressive activity against skin allograft in F344 recipient (rat) from LEW donor (rat) at a concentration of 30 mg/kg; format: functional; in short: as §1

Structure (SMILES)	ID80 (Rattus norvegicus [1]) [mg/kg]	ED50 (Rattus norvegicus [1]) [mg/kg]	ED50 (Rattus norvegicus [2]) [mg/kg]	ED50 (Rattus norvegicus [3]) [mg/kg]	MST (Rattus norvegicus [6]) [days]	other results
CCCCCCCC(O)c1ccc(CCC(N)(CO)CO)cc1 (stereo unspecified)	0.3	0.1				
CCCCCCCCCCc1ccc(C(N)(CO)CO)cc1.Cl	>3	0.3				
CCCCCCCCCCCCCCc1ccc(CCC(N)(CO)CO)cc1.Cl	>3	1				
CCCCCCCCc1ccc(CCC(N)CO)cc1.Cl (stereo unspecified)			> 10	> 10		
CCCCCCCOc1ccc(CCC(N)(CO)CO)cc1.Cl	0.1	0.03		0.014	33.8	MST (Rattus norvegicus [4]): 39.5 days; MST (Rattus norvegicus [5]): 23.5 days; MST (Rattus norvegicus [7]): 15 days; MST (Rattus norvegicus [8]): Toxic
CCCCCCCCc1ccc(CCC(N)(CO)C(=O)O)cc1 (stereo unspecified)			> 10	> 10		
CCCCCCCCCc1ccc(CCC(N)(CO)CO)cc1.Cl	0.1	0.03			32	MST (Rattus norvegicus [5]): 23 days; MST (Rattus norvegicus [9]): Toxic
CCCCCCCCc1cccc(CCC(N)(CO)CO)c1.Cl	>3	> 3				
CCCCCCCC(=O)c1ccc(CCC(N)(CO)CO)cc1	0.3	0.03			32.5	MST (Rattus norvegicus [5]): 25.5 days; MST (Rattus norvegicus [7]): 19.8 days; MST (Rattus norvegicus [9]): Toxic
CCCCCCCOc1ccc(CC[C@@](N)(CO)CCC)cc1				4.4		
CCCCCCCCc1ccc(CCC(N)(CO)CO)s1.Cl	>3	1			17.3	MST (Rattus norvegicus [4]): 21 days; MST (Rattus norvegicus [5]): 13 days
CCCCCCCCc1ccc(CCC(N)(CCO)CCO)cc1			> 10	> 10		
CCCCCCCOc1ccc(CCC(N)(CO)CCO)cc1 (stereo unspecified)			0.038	0.055		
CCCCCCCN(C)c1ccc(CCC(N)(CO)CO)cc1.Cl	1	1			21.3	MST (Rattus norvegicus [4]): 29 days; MST (Rattus norvegicus [8]): Toxic
CCCCCCCOc1ccc(CC[C@@](N)(CO)CCO)cc1.Cl			0.017	0.018		
CCCCCCc1ccc(CCCCC(N)(CO)CO)cc1	>3	> 3				MST (Rattus norvegicus [4]): 13.8 days; MST (Rattus norvegicus [10]): 18.8 days
CCCCCCCCCCCc1ccc(CCC(N)(CO)CO)cc1.Cl	0.1	0.1			39.3	MST (Rattus norvegicus [5]): 23.3 days; MST (Rattus norvegicus [9]): Toxic
CCCCCCCCc1ccc(CCC(N)(CO)CCO)cc1 (stereo unspecified)			0.009	0.12		
CCCCc1ccc(CCCCCCC(N)(CO)CO)cc1.Cl	1	0.3				MST (Rattus norvegicus [4]): 9.8 days; MST (Rattus norvegicus [10]): 13.5 days
CCCCCCCCCCCCCCC(N)(CO)CO.Cl	0.3	0.3			37.3	MST (Rattus norvegicus [4]): 45.5 days; MST (Rattus norvegicus [5]): 26.5 days; MST (Rattus norvegicus [7]): 13.8 days; MST (Rattus norvegicus [8]): Toxic
CCCCCCCOc1ccc(CCC(N)(CO)C(C)C)cc1.Cl (stereo unspecified)				4.5		
CCCCCCC/C(=N\O)c1ccc(CCC(N)(CO)CO)cc1	1	0.03				

Structure (SMILES)	ID80 (Rattus norvegicus [1]) [mg/kg]	ED50 (Rattus norvegicus [1]) [mg/kg]	ED50 (Rattus norvegicus [2]) [mg/kg]	ED50 (Rattus norvegicus [3]) [mg/kg]	MST (Rattus norvegicus [6]) [days]	other results
CCCCCCCCCc1ccc(CC(N)(CO)CO)cc1.Cl	>3	> 3				MST (Rattus norvegicus [4]): 9.8 days; MST (Rattus norvegicus [10]): 11.8 days
CCCCCCCc1ccc(CCCC(N)(CO)CO)cc1.Cl	>3	> 3				MST (Rattus norvegicus [4]): 9 days; MST (Rattus norvegicus [10]): 10.5 days
CCCCCCCCCCCCc1ccc(CCC(N)(CO)CO)cc1.Cl	1	0.1			40.5	MST (Rattus norvegicus [4]): 53 days; MST (Rattus norvegicus [5]): 22.8 days; MST (Rattus norvegicus [7]): 12 days; MST (Rattus norvegicus [8]): Toxic
C/C=C/C[C@@H](C)[C@@H](O)[C@H]1C(=O)N[C@@H](CC)C(=O)N(C)CC(=O)N(C)[C@@H](CC(C)C)C(=O)N[C@@H](C(C)C)C(=O)N(C)[C@@H](CC(C)C)C(=O)N[C@@H](C)C(=O)N[C@H](C)C(=O)N(C)[C@@H](CC(C)C)C(=O)N(C)[C@@H](CC(C)C)C(=O)N(C)[C@@H](C(C)C)C(=O)N1C [CYCLOSPORINE]	>30	> 30		> 30	8	MST (Rattus norvegicus [4]): 10.8 days; MST (Rattus norvegicus [11]): 19.8 days
CCCCCCCCc1ccc(CCC(N)(CO)CO)cc1.Cl [FINGOLIMOD HYDROCHLORIDE]	0.1	0.03	0.0097	0.024	39.5	MST (Rattus norvegicus [4]): 52 days; MST (Rattus norvegicus [5]): 31.3 days; MST (Rattus norvegicus [7]): 25.3 days; MST (Rattus norvegicus [8]): Toxic
CCCCCCCCCCc1ccc(CCC(N)(CO)CO)cc1.Cl	0.1	0.1			48	MST (Rattus norvegicus [5]): 37.8 days; MST (Rattus norvegicus [7]): 20 days; MST (Rattus norvegicus [9]): Toxic
CCCCCCCOc1ccc(CCC(N)(CO)CCC)cc1 (stereo unspecified)				7.3		
CCCCCCCOc1ccc(CCC(N)(CO)CCCC)cc1 (stereo unspecified)			> 10	> 10		
CCCCCCCOc1ccc(CCC(N)(CC)CO)cc1.Cl (stereo unspecified)				0.044		
C=CCC(N)(CO)CCc1ccc(OCCCCCCC)cc1 (stereo unspecified)			1.9	3.1		
CCc1ccc(CCCCCCCCC(N)(CO)CO)cc1.Cl	>3	> 3				MST (Rattus norvegicus [4]): 8.5 days; MST (Rattus norvegicus [10]): 8.6 days
CCCCCCCc1ccc(CCC(N)(CO)CO)cc1.Cl	0.3	0.1				
CCCCCCCCc1ccccc1CCC(N)(CO)CO.Cl	>3	> 3				
CCCCCCCOc1ccc(CC[C@@](C)(N)CO)cc1.Cl				0.0092		
CCCCCCCCCCCCCc1ccc(CCC(N)(CO)CO)cc1.Cl	1	0.03				
CCCCCCCCc1ccc(CCC(C)(N)CCO)cc1.Cl (stereo unspecified)			> 10	> 10		
CCCCCCCOc1ccc(CC[C@](N)(CO)CCO)cc1.Cl			4.2	4.2		
CCCCCCCOc1ccc(CC[C@](N)(CO)CCC)cc1			> 10	> 10		
Cl.NC(CO)(CO)CCCCCCCCCCc1ccccc1	1	0.3			27	MST (Rattus norvegicus [5]): 21.5 days; MST (Rattus norvegicus [7]): 11.5 days; MST (Rattus norvegicus [9]): Toxic
CCCCCCCCc1ccc(CCC(N)(CO)CCCO)cc1.Cl (stereo unspecified)			0.085	0.021		
CCCCCCCSc1ccc(CCC(N)(CO)CO)cc1	0.03	0.03			44.5	MST (Rattus norvegicus [5]): 36 days; MST (Rattus norvegicus [7]): 22.3 days; MST (Rattus norvegicus [9]): Toxic
